Bioassay records (PubChem)
Compounds with a hit are over-represented: about 2.5% of the library has one in this group of screens.
SENP8 block-1 – SENP8 protease inhibitors, primary screen, biochemical, luminescence; purified SENP8, Z-RLRGG-aminoluciferin cleavage; inhibition, % at 10 µM; 330,000 compounds, 1.2% hits; in the data active = inhibition above about 50%
Target sequence (Q96LD8 whole entry, looked up): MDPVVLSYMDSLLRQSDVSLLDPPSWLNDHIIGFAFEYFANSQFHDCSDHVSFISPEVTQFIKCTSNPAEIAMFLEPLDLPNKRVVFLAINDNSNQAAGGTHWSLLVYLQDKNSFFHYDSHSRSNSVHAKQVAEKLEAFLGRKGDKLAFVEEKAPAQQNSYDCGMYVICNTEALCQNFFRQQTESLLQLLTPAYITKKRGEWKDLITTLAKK
SENP7 block – SENP7 protease inhibitors, primary screen, biochemical, luminescence, uHTS | inhibition, % at 5 µM | recombinant SENP7, Z-RLRGG-aminoluciferin luminescence, 40 min | AID 434973, 2010 | Sentrin-specific protease 7 (Homo sapiens), Q9BQF6 | 330,000 compounds, 1.5% hits;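 active = inhibition above about 50% at the single test dose, limit read from the data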;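 note: plate controls were DMSO with enzyme for no effect and no enzyme buffer wells for full effect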
SENP8 block-2 – human SENP8 protease inhibitors, primary screen, biochemical, fluorescence, Nedd8 protein substrate, uHTS; Sentrin-specific protease 8 (Homo sapiens), Q96LD8; recombinant SENP8; inhibition, % at 20 µM; 360,000 compounds, 0.64% hits; in the data active = inhibition mostly above about 40%, no sharp cut-off; inactive = mostly below about 27%
SENP6 block – SENP6 protease inhibitors, primary screen, biochemical, luminescence, uHTS. Sentrin-specific protease 6 (Homo sapiens), Q9GZR1. Recombinant SENP6 catalytic domain, aminoluciferin luminescence. inhibition, % at 10 µM. 330,000 compounds, 1.8% hits. AID 2599, 2010;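 active = inhibition above about 50% at the single tested dose, limit read from the data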;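 note: plate controls were DMSO wells with enzyme for no effect and DMSO wells lacking enzyme for full effect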
SENP1 FRET inh – human SENP1 catalytic domain inhibitors, primary screen, biochemical, FRET, uHTS | Sentrin-specific protease 1 (Homo sapiens), Q9P0U3 | recombinant SENP1 catalytic domain, CyPet-SUMO1-YPet FRET cleavage | inhibition, % at 10 µM | 360,000 compounds, 0.21% hits | AID 624204, 2012;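 active = inhibition at least 30% at 10 µM, raw YFP signal under a set limit, fluorescence ratio 0.5 to 1.5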;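 note: 0% = enzyme with DMSO and 100% = no enzyme wells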
Target sequence (Q9P0U3 419-644 limits assumed): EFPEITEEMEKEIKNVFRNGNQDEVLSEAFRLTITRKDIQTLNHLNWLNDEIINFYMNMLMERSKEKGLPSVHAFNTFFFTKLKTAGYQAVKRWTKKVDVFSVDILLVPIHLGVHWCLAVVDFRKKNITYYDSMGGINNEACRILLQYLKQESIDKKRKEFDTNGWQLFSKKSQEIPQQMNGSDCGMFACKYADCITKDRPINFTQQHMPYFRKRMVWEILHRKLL
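Material: hSENP1 catalytic domain, recombinant; medium: Tris pH 8 with BME, BSA, NP40 and catalase; compound: single concentration of 10 µM compound, 0.5% DMSO final; technique: FRET read of cyan and yellow fluorescence; timing: 50 min enzyme reaction, room temperature, light-protected; reagent: SFCypet-SUMO1-SFYpet substrate at 25 nM; control set: no-enzyme low, enzyme-DMSO high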
SENP8 conf – SENP8 protease inhibitors, retest, confirmation, biochemical, luminescence, single concentration. shares compounds with SENP7 block. Recombinant SENP8, Z-RLRGG-aminoluciferin luminescence, 60 min. inhibition, % at 12.5 µM. 6,200 compounds, 40% hits. AID 488912, 2010;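 active = mean inhibition across replicates above about 50%, limit read from the data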
SENP6 confirm – SENP6 protease inhibitors, confirmation, biochemical, luminescence, single concentration; shares compounds with SENP7 block; recombinant SENP6, Z-RLRGG-aminoluciferin luminescence; inhibition, % at 12.5 µM; 6,200 compounds, 58% hits
SENP7 confirm – SENP7 protease inhibitors, retest, confirmation, biochemical, luminescence, single concentration; shares compounds with SENP7 block; recombinant SENP7, Z-RLRGG-aminoluciferin luminescence, 40 min; inhibition, % at 12.5 µM; 6,200 compounds, 69% hits
Casp3 SENP sel – caspase-3 protease inhibitors, confirmation, selectivity assay for SENP inhibitor project, biochemical, single concentration; shares compounds with SENP7 block; inhibition, % at 12.5 µM; 6,200 compounds, 60% hits; purified caspase-3, Z-DEVD-aminoluciferin luminescence, 60 min;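 active = mean inhibition above about 50%, limit read from the data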;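 note: plate controls were enzyme with DMSO for no effect and wells without caspase-3 for full effect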
Luc interf – interferes with luciferase luminescence in SENP counter-screen | inhibition, % at 12.5 µM | 6,200 compounds, 39% hits | shares compounds with SENP7 block | Pre-incubated SENP8/Z-RLRGG-aminoluciferin, luciferase luminescence interference;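 active = mean inhibition above about 50% when retested at one dose, limit read from the data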;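 note: plate controls were DMSO wells with completed reaction for no effect and substrate without enzyme for full effect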
* hit, by the source's call; . = no result shown.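 Rule for the calls, unless noted: active = mean inhibition above about 50% in the one-dose retest (limit read from the data); inactive = the rest.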

SMILES | SENP8 block-1 | SENP7 block | SENP8 block-2 | SENP6 block | SENP1 FRET inh | SENP8 conf | SENP6 confirm | SENP7 confirm | Casp3 SENP sel | Luc interf
O=C1C=C(Nc2ccc(F)cc2)c2ccccc2C1=O | 72* | 45 | -237 | 82* | -3 | 11 | 89* | 23 | 40 | -4
O=Nc1ccc(NOC(=O)c2ccccc2)cc1 | -29 | 46 | 19 | 88* | 2 | 15 | -12 | 103* | 15 | 8
COc1cc(NC(=O)c2ccccc2)c(OC)cc1NC(=O)CN1C(=O)NC2(CCCCC2C)C1=O (stereo unspecified) | 0 | -1 | -9 | -4 | -9 | . | . | . | . | .
C/C(=N\NC(=O)c1ccccc1O)c1cccs1 | 18 | 61* | -36 | 1 | -41 | 50* | 45 | 78* | 85* | 58*
CN1CCN(C(=O)c2cnn3c2NC(c2ccccc2)CC3C(F)(F)F)CC1 (stereo unspecified) | 2 | 6 | 27 | 2 | 0 | . | . | . | . | .
N/C(=N\OC(=O)c1ccccc1)c1ccncc1 | 21 | 36 | 1 | 47 | 1 | . | . | . | . | .
COC(=O)C1CN(Cc2ccccc2)C(=O)C1=O (stereo unspecified) | . | . | 12 | . | 0 | . | . | . | . | .
CCOC(=O)C1CCN(CC(=O)c2ccc(O)c(C)c2O)CC1 | -12 | 21 | -147 | 5 | -27 | . | . | . | . | .
Cc1nc(Cc2nnc(SCC(=O)N3c4ccccc4NC(=O)C3(C)C)o2)cs1 | . | . | 9 | . | 1 | . | . | . | . | .
C/C(=N\NC(=O)c1cc(Br)ccc1O)c1ccccn1 | 78* | 56* | -88 | 87* | 0 | 41 | 85* | 84* | 91* | 29
Cc1ccc(C(=O)NC(Cc2cccc(C(F)(F)F)c2)C(=O)O)cc1 (stereo unspecified) | . | -17 | -5 | . | 2 | . | . | . | . | .
N#Cc1ccccc1OCc1cccc(S(=O)(=O)N2CCOCC2)c1 | -8 | -10 | 12 | 0 | -1 | . | . | . | . | .
CCOc1ccc2nc(NC(=O)c3ccoc3C)sc2c1 | 98* | 100* | -158 | 96* | -6 | 99* | 100* | 103* | 99* | 81*
CC1CCC/C(=N/Nc2nc3ccccc3s2)C1 (stereo unspecified) | 56* | 54* | -167 | 43 | -2 | 2 | 68* | 88* | 49 | 52*
CCN(CC)CC(C)OC(=O)c1ccccc1Cl (stereo unspecified) | 3 | 2 | 17 | -10 | 3 | . | . | . | . | .
Cc1ccsc1C(=O)Nc1ccc2c(c1)OCCO2 | 85* | 92* | -4 | 86* | 1 | 90* | 90* | 99* | 95* | 91*
O=C(Nc1ccccc1)N1CCN(S(=O)(=O)c2ccccc2)CC1 | -8 | -6 | 4 | 13 | 3 | . | . | . | . | .
C[C@@H](CO)NC(=O)c1ccc2c3n(nc2c1)-c1ccccc1CO3 | 49 | 37 | -221 | 57* | 1 | 65* | 66* | 92* | 91* | 70*
COc1ccc(N(CC(=O)NCc2cccnc2)S(=O)(=O)c2ccccc2)c(OC)c1 | -3 | 6 | 2 | -14 | -2 | . | . | . | . | .
Cc1cccc(Nc2nc(-c3ccccn3)cs2)n1 | 70* | 79* | -6 | 76* | 0 | -5 | 78* | 95* | 74* | 86*
